Assay results collected from several papers.
Lines come from different studies, so protocols differ.
Mode: inhibitor
VCP: Transitional endoplasmic reticulum ATPase (VCP, Homo sapiens, UniProt P55072)
SLCO1B3: Solute carrier organic anion transporter family member 1B3 (SLCO1B3, Homo sapiens, UniProt Q9NPD5)
BLK: Tyrosine-protein kinase Blk (BLK, Homo sapiens, UniProt P51451)

Structure (SMILES)	target	test	conditions	IC50
Cc1cc2c(C(N)=O)cccc2n1-c1nc2c(c(NCc3ccncc3)n1)CCCN2	VCP	enzyme activity, ADP detection		381 nM
CCc1oc2ccccc2c1C(=O)c1cc(Br)c(O)c(Br)c1	SLCO1B3	transporter uptake, radiometric	oocytes	25300 nM
CN(Cc1cnc2nc(N)nc(N)c2n1)c1ccc(C(=O)N[C@@H](CCC(=O)O)C(=O)O)cc1	SLCO1B3	transporter uptake, radiometric	2 min	498 nM
O=C1C[C@@H](c2ccccc2)Oc2cc(O)cc(O)c21	Protein disulfide-isomerase (P4HB, Homo sapiens, UniProt P07237)	enzyme activity, fluorescence		> 500000 nM
Clc1ccc(Nc2ccncc2)cc1Cl	G/T mismatch-specific thymine DNA glycosylase (TDG, Homo sapiens, UniProt Q13569)	enzyme activity		> 99000 nM
Cc1c(C(N)=O)c2ccccc2n1-c1nc2c(c(NCc3ccccc3)n1)CCCN2	VCP	enzyme activity, ADP detection		393 nM
CC(C)(/C=C(\C#N)C(=O)N1CCC[C@@H](n2nc(-c3ccc(Oc4ccccc4)cc3F)c3c(N)ncnc32)C1)N1CCN(C2COC2)CC1	BLK	enzyme activity		0.376 nM
O=C(O[C@@H]1[C@@H](O)[C@H](Oc2cc(O)c3c(c2)O[C@H](c2ccccc2)CC3=O)O[C@@H]2COC(=O)c3cc(O)c(O)c(O)c3-c3c(cc(O)c(O)c3O)C(=O)O[C@@H]12)c1cc(O)c(O)c(O)c1	Protein disulfide-isomerase A4 (PDIA4, Homo sapiens, UniProt P13667)	enzyme activity, fluorescence		7800 nM
COc1cccc2c1C(=O)c1c(O)c3c(c(O)c1C2=O)C[C@@](O)(C(=O)CO)C[C@@H]3O[C@H]1C[C@H](N)[C@H](O)[C@H](C)O1	Solute carrier organic anion transporter family member 1B3 (SLCO1B3, Homo sapiens, UniProt Q9NPD5, M233I)	transporter uptake, radiometric	2 min	> 100000 nM
CCN(CCO)CCCC(C)Nc1ccnc2cc(Cl)ccc12 (stereo not drawn)	Procathepsin L (CTSL, Homo sapiens, UniProt P07711)	enzyme activity, fluorescence		234000 nM
CONC(=O)c1cccc2c1cc(C)n2-c1nc2c(c(NCc3ccccc3)n1)CCCN2	VCP	enzyme activity, ADP detection		26 nM
CC(=O)O[C@H]1C(=O)[C@@]2(C)[C@H]([C@H](OC(=O)c3ccccc3)[C@]3(O)C[C@H](OC(=O)[C@H](O)[C@@H](NC(=O)c4ccccc4)c4ccccc4)C(C)=C1C3(C)C)[C@]1(OC(C)=O)CO[C@@H]1C[C@@H]2O	Solute carrier organic anion transporter family member 1B3 (SLCO1B3, Homo sapiens, UniProt Q9NPD5, S112A)	transporter uptake, radiometric	2 min	87700 nM
C=CC(=O)Nc1cccc(Oc2nc(Nc3ccc(N4CCN(C)CC4)cc3)nc3ccoc23)c1	BLK	enzyme activity		< 0.254 nM
Cc1cc2c(C(N)=O)cccc2n1-c1nc2c(c(NCc3ccccc3O)n1)CCCN2	VCP	enzyme activity, ADP detection		53 nM
CC1(C)NC(=O)N(c2ccc([N+](=O)[O-])c(C(F)(F)F)c2)C1=O	Aldo-keto reductase family 1 member C3 (AKR1C3, Homo sapiens, UniProt P42330)	enzyme activity		5000 nM
CC(C)n1c(/C=C/C(O)CC(O)CC(=O)O)c(-c2ccc(F)cc2)c2ccccc21 (stereo not drawn)	SLCO1B3	transporter uptake, radiometric	2 min	109 nM
COc1ccc(N(Cc2nc(-c3ccc(F)cc3)cs2)C(=O)CCCCCC(=O)NO)cc1	Histone deacetylase 4 (HDAC4, Homo sapiens, UniProt P56524)	enzyme activity		> 10000 nM
Cc1cc(O)c(-c2ccc([C@@H](C)CN(C)C)cc2)c2c1[nH]c(=O)c1sccc12	Cyclin-dependent kinase 13, with cyclin K (CDK13, Homo sapiens, UniProt Q14004)	enzyme activity		> 1000 nM
